# Assay results pooled from the literature.
# Compare with care: the assays were run in different laboratories.
# Organism: Leishmania donovani
# Observed: parasite growth
SMILES,assay,system,conditions,endpoint,result
c1ccc(CN2CCN(c3nc(-c4ccccn4)nc4ccccc34)CC2)cc1,imaging,THP-1,"intracellular, amastigote",IC50,2.6 µM
N=C(N)c1ccc(OCCCCCOc2ccc(C(=N)N)cc2)cc1,resazurin,,promastigote,IC50,1 µg/mL
COc1ccccc1-c1n[nH]c2nc(N[C@H]3CC[C@H](NS(=O)(=O)CCCOCCOCCNC(=O)OC(C)(C)C)CC3)ncc12,,,amastigote,EC50,1.36 µM
C[C@@H]1[C@H](O)[C@@H](C)/C=C/C=C/C=C/C=C/C=C/C=C/C=C/[C@H](O[C@@H]2O[C@H](C)[C@@H](O)[C@H](N)[C@@H]2O)C[C@@H]2O[C@](O)(C[C@@H](O)C[C@@H](O)[C@H](O)CC[C@@H](O)C[C@@H](O)CC(=O)O[C@H]1C)C[C@H](O)[C@H]2C(=O)O,MTT,,"48 h, promastigote",IC90,5.4 µM
CCCCCCCCCCCCCCCCOP(=O)([O-])OCC[N+](C)(C)C,resazurin,,"50 µM, 72 h, promastigote",inhibition,100%
COc1cc(NC(C)CCCNC(=S)NCCCC(C)Nc2cc(OC)cc3cccnc23)c2ncccc2c1.Cl.Cl (stereo not drawn),resazurin,,promastigote,IC90,20 to 31 µg/mL
COc1ccccc1-c1n[nH]c2nc(NC3CCN(C(=O)Cc4ccc(OCCOCCN)cc4)CC3)ncc12,,THP-1,"intracellular, amastigote",EC50,26.7 µM
c1ccc(-c2nc(N3CCCC3)c3ccccc3n2)nc1,,THP-1,"intracellular, amastigote",IC50,2.5 µM
COc1ccccc1-c1n[nH]c2nc(N[C@H]3CC[C@H](NS(=O)(=O)CCCOCCOCCN)CC3)ncc12,,THP-1,"intracellular, amastigote",EC50,24.7 µM
CCCCCCCC/C=C\CCCCCCCCCCCCOP(=O)([O-])OCC[N+](C)(C)C,resazurin,,"25 µM, 72 h, promastigote",inhibition,106%
COc1ccccc1-c1n[nH]c2nc(NC3CCN(C(=O)Cc4ccc(OCCOCCNC(=O)OC(C)(C)C)cc4)CC3)ncc12,,THP-1,"intracellular, amastigote",EC50,4.51 µM
C[C@@H]1[C@H](O)[C@@H](C)/C=C/C=C/C=C/C=C/C=C/C=C/C=C/[C@H](O[C@@H]2O[C@H](C)[C@@H](O)[C@H](N)[C@@H]2O)C[C@@H]2O[C@](O)(C[C@@H](O)C[C@@H](O)[C@H](O)CC[C@@H](O)C[C@@H](O)CC(=O)O[C@H]1C)C[C@H](O)[C@H]2C(=O)O,resazurin,,"72 h, promastigote",IC90,1.8 µg/mL
